Bioassay records deposited in PubChem BioAssay by several laboratories.
A selection: hits, their analogues and other compounds. The true share with any hit is near 1.7%.
Efflux pump mplx – inhibitors of Candida efflux pumps in yeast, primary screen, S. cerevisiae, Nile Red, multiplex; S. cerevisiae Candida pump triplex; 330,000 compounds, 0.44% hits; AID 485275, 2010; inhibition, % at 10 µM;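 active means plate passing quality check with inhibition over a set limit, or well fluorescence over plate mean plus 4 SD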;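 further: Nile Red retained in pooled yeast measured as flow cytometry median fluorescence; 0% = buffer negative control and 100% = Enniatin B positive control; higher means more Nile Red kept so more efflux inhibition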
DSG3 Ab inh – inhibitors of pemphigus antibody binding to DSG3, primary screen, biochemical, bead-based, flow cytometry, scFv-GFP. Desmoglein-3 (Homo sapiens), P32926. DSG3-coupled beads, scFv-anti-DSG3-GFP binding; hits give low values. binding (percent of control), % at 10 µM. 310,000 compounds, 0.48% hits;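 active means binding more than 3 SD below its plate's average and above zero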;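 further: hits lower antibody fragment binding to DSG3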
Neddyl block – inhibitors of cullin neddylation, primary screen, biochemical, TR-FRET, uHTS, NAE and Ubc12; NEDD8-conjugating enzyme Ubc12 (Homo sapiens) + NEDD8-activating enzyme E1 regulatory …; inhibition, % at 25 µM; 360,000 compounds, 0.58% hits; in the data active means inhibition above about 36%
Target sequence (P61081 whole entry, looked up): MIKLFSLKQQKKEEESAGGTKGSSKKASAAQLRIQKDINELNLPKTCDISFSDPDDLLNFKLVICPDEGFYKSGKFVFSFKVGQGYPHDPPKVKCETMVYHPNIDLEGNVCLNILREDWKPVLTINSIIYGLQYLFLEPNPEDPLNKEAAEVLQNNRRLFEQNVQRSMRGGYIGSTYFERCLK
Target sequence (Q13564 whole entry, looked up): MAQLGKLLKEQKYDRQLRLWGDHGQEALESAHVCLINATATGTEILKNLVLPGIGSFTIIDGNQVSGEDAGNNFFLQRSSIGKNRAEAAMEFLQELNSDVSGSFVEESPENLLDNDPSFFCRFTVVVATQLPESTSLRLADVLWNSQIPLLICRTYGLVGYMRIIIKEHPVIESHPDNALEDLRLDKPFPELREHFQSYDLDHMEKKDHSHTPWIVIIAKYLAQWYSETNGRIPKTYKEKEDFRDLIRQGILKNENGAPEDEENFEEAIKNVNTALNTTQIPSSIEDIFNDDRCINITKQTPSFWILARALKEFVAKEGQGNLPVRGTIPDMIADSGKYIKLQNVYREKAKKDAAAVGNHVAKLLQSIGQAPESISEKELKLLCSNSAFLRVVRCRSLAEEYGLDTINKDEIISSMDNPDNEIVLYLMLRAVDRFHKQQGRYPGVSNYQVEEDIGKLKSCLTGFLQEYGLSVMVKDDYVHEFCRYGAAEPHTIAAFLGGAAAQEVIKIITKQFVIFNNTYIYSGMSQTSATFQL
Arr AP2 block – inhibitors of beta-arrestin/AP2 binding, primary screen, biochemical, GPCR trafficking, flow cytometry; beta-arrestin 1 C-terminal peptide binding to AP2 beta2-adaptin appendage (human); AID 504490, 2011; 340,000 compounds, 0.31% hits; inhibition, % at 10 µM; FITC-arrestin peptide / GST-AP2 beads; AP2 beta2 appendage carries R879A mutation;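 active means inhibition above a set limit, near 3 SD of compounds lacking own fluorescence, cut at about 54% in these data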;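 further: plate controls were DMSO wells for no effect and 5 µM unlabelled arrestin peptide for full effect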
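Test system: GST-tagged AP2 beta2-adaptin appendage (R879A) on 4 µm glutathione beads; also added: fluorescein-tagged arrestin peptide at 50 nM final; timing: 12 min plus 1 h, RT; signal: flow cytometry, FL1 (488/535 nm); read-out: percent drop in bead-associated FITC signal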
* marks the source's active call; other numbers are inactive results; i = inactive; . = no result shown.

SMILES | Efflux pump mplx | DSG3 Ab inh | Neddyl block | Arr AP2 block
CC(Cc1nnc(SCC(=O)O)n1N)c1ccccc1 (centres undefined) | 0.1 | 96.6 | 9.9 | 34.9
COC(=O)[C@]1(C)N[C@H](c2ccc(-c3ccccc3)cc2)[C@@H]2C(=O)N(C)C(=O)[C@@H]21 | . | 100.0 | 7.9 | 23.1
COc1ccc(C(=O)Nc2ccc(N3CCN(C)CC3)cc2)cc1 | 0.2 | 105.1 | 2.8 | 41.7
Cc1cccc(-n2c(SCC(N)=O)nnc2-c2ccco2)c1 | 0.0 | 101.2 | 0.2 | 14.4
Cc1ccc(N2C(=O)C3C4C=CC(CNC(=S)N5CCN(c6cccc(C)c6)C(C)C5)(O4)C3C2=O)cc1 (centres undefined) | 0.2 | 82.8* | -58.5 | -4.0
O=C(/C=C/c1ccccc1)NC(=S)Nc1ccc(N2CCOCC2)cc1 | -0.1 | 75.8* | -9.2 | -3.7
CC1(C)Cc2nc3sc4c(=O)[nH]cnc4c3cc2CS1 | 0.2 | 79.5* | 10.7 | -1.8
Cc1nnc(SCCn2c(N3CCN(C)CC3)nc3c2c(=O)[nH]c(=O)n3C)s1 | -0.1 | 100.5 | -2.5 | -4.7
COc1ccccc1NC(=O)COC(=O)c1cc2c(s1)CCC2 | . | 101.8 | 1.3 | 0.3
CCNC(=S)N(CCCO)Cc1cc2cc3c(cc2[nH]c1=O)OCCO3 | 0.0 | 105.3 | . | 1.0
O=C(Nc1ccccc1)c1oc2ccccc2c1NC(=O)C1CC1 | 0.5 | 100.6 | 28.9 | -7.5
CC1CCCCC1NC(=O)CN1c2cccc3cccc(c23)S1(=O)=O (centres undefined) | -0.1 | 102.1 | 44.1* | 24.4
O=C(CCN1C(=O)/C(=C\c2ccccc2)SC1=S)NNC(=O)c1cccnc1 | 0.0 | 72.0* | -27.8 | 18.4
COc1ccc(CCNC(=O)COc2ccc(-c3ccc(C)cc3)cc2)cc1OC | 0.1 | 83.1* | -93.0 | 1.9
C/C(=N\NC(=O)c1ccccc1F)c1cccc(NC(=O)c2ccccc2)c1 | -0.1 | 93.8 | 0.0 | -6.0
CC(NS(=O)(=O)c1ccc(NC(=O)N2CCCCC2)cc1)c1ccccc1 (centres undefined) | 0.1 | 113.2 | 3.9 | -4.2
COc1ccc(OCCSc2nnc(CCNC(=O)c3ccc(Cl)c(Cl)c3)n2C)cc1 | -0.1 | 113.5 | -0.9 | -5.3
O=c1c2c([N+](=O)[O-])cc([N+](=O)[O-])cc2sn1-c1ccc(Br)cc1 | 0.0 | -121.2* | -40.0 | 40.5
C[C@@]12C(=O)Nc3ccc(F)cc3C(=O)N1[C@H]1c3ccccc3OC[C@@H]1[C@@H]2c1ccccc1 | -0.2 | 101.4 | -7.5 | 4.3
COc1ccccc1NC(=O)C(=O)N/N=C/c1cccs1 | 0.2 | 91.6 | -12.5 | 18.6
CC(O)(c1cccc(F)c1)c1nc(-c2cccc(C#N)c2)cs1 (centres undefined) | . | . | -9.7 | .
CSc1ccc(NS(=O)(=O)c2ccc(-n3cnnn3)cc2)cc1 | -0.1 | . | 5.5 | 34.9
CCOc1ccc(NC(=O)c2ccc(NC(=O)CSc3nc4ccccc4c(=O)[nH]3)cc2)cc1 | -0.3 | 80.7* | 2.0 | 12.9
COc1ccc(-n2c(N)c(C(=O)NCC3CCCO3)c3nc4ccccc4nc32)c(OC)c1 (centres undefined) | -0.1 | 72.9* | . | -2.9
COCC(C)n1c(C)cc(C(=O)COC(=O)c2nn(C)c(=O)c3ccccc23)c1C (centres undefined) | 0.1 | 63.5* | -22.4 | -0.7
SMILES | Efflux pump mplx | DSG3 Ab inh | Neddyl block | Arr AP2 block
C=CCn1c(CCCNC(=O)c2ccccc2OC)nc2ccccc21 | -0.1 | 103.3 | 4.1 | 8.3
O=C(Cc1ccc2ccccc2c1)Nc1ccccc1Br | 0.0 | 86.9* | -9.1 | 16.0
Cc1ccc2nc(C(Cl)(Cl)Cl)nc(N/N=C/c3ccc([N+](=O)[O-])cc3)c2c1 | . | 97.3 | -1.2 | -2.8
COc1cccc(OCc2cc(/C=N/Nc3ccc(C(=O)O)cc3)ccc2OC)c1 | 0.0 | 61.2* | 13.0 | 3.5
Nc1nc(N)nc(-c2cc(F)ccc2O)n1 | 0.0 | 107.0 | 34.0 | 10.4
Oc1ccc(/C=N/Nc2ccnc3cc(Cl)ccc23)c(O)c1O | -0.1 | 92.7* | -38.7 | 28.7
O=C1c2ccccc2NC(c2ccccn2)N1c1ccc(Cl)cc1 (centres undefined) | -0.1 | 110.6 | 41.9* | 15.9
CC1(C)CC(NS(=O)(=O)c2ccc3ccccc3c2)CC(C)(C)N1 | 0.1 | 32.8* | -13.2 | -15.8
O=C(OCCOCCN=C1NS(=O)(=O)c2ccccc21)c1ccc(F)cc1 | -0.3 | 48.2* | 1.5 | 11.3
